# Test results from publication PMC4206749 (Toxicological Research, 2014).
# Tested on: S. typhimurium strains (TA98, TA100, TA1535, and TA1537) or E. coli strain (WP2 uvrA)
# Assay: Bacterial reverse mutation assay, all five tester strains
# Assay type: cell-based, Salmonella typhimurium, Escherichia coli
# In short: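 Pre-incubation Ames test per OECD 471 with S. typhimurium TA98, TA100, TA1535, TA1537 and E. coli WP2 uvrA. Bacteria plus test compound in DMSO (DMSO as negative control), with S9 mix (10% S9 plus cofactors) or 0.1 M phosphate buffer pH 7.4, were incubated 20 min at 37℃ shaking. Plated in histidine/biotin or tryptophan top agar, incubated 48 hr at 37℃, revertants counted. Triplicate plates; dose ratio about 2.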
smiles,measurement,setting,value
"Oc1ccc(-c2ccc3cc(O)ccc3c2)c(O)c1 [HS-1793, 4-(6-hydroxy-2-naphthyl)-1,3-benzenediol]",HS-1793 related toxicity (reduced revertant numbers and/or thinning of the background lawn),"5,000 μg/plate, absence or presence of S9 metabolic activation",not observed
same,Revertant frequencies compared to concurrent vehicle control,"any dose (78.1~5,000 μg/plate), any tester strain, with or without the S9 mix",No increases in revertant frequencies
